An excerpt weighted towards active compounds, which were near 2.8% of everything screened.
NPY Y2 blocker = antagonists of human neuropeptide Y receptor Y2; NPY-Y2 expressing cells, antagonist mode; inhibition, % at 2.7 µM; hit rate 0.99% among 140,000; AID 793; in the data active means inhibition above about 17%;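 further: 0% = vehicle with agonist challenge and 100% = reference antagonist with challenge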
Target sequence (P49146 whole entry, looked up): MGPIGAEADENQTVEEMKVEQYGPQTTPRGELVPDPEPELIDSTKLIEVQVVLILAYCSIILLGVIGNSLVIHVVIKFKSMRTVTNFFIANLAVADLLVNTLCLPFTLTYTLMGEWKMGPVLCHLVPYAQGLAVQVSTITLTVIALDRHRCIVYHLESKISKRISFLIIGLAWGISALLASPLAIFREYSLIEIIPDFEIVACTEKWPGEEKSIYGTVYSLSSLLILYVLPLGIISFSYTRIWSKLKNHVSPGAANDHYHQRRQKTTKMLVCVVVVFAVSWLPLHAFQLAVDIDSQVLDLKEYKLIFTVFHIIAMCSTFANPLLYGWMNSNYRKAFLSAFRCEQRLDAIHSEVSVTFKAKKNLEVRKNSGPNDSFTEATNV
EP2 modulator = EP2 receptor (human) modulation; hit rate 0.83% among 260,000; AID 940; EP2-expressing cells, cAMP HTRF FRET, PGE2 co-stimulation; induction, % at 25 µM; P43116;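 active means compounds whose cAMP rise, as percent of the full-agonist control response, exceeds 60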;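 further: rat C6 glioma line stably carrying human EP2 under a CMV promoter; the protocol text gives 20 µM as final concentration; 100% = response of wells given 1 µM PGE2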
NPY2 pot ag = potentiates or activates human NPY-Y2 receptor | hit rate 0.45% among 220,000 | activation, % at 3.6 µM | cells expressing NPY-Y2, potentiator/agonist read-out; in the data active means activation above about 27%;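 further: cells stimulated with NPY near EC25 plus isoproterenol at EC100; 0% = vehicle plus submaximal agonist and 100% = vehicle plus saturating agonist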
NPY Y1 blocker = blocks the human neuropeptide Y Y1 receptor. HEK293-CNG Y1 cells, membrane potential fluorescence; NPY at EC95, then isoproterenol. AID 1040. hit rate 1% among 200,000. P25929. inhibition, % at 3.6 µM;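 active means inhibition above the campaign mean inhibition of all tested compounds plus 3 SD, cut at about 20% in these data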;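 further: 0% = DMSO wells given NPY plus isoproterenol and 100% = isoproterenol alone without NPY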
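Material: HEK293 cells co-expressing NPY Y1 receptor and cyclic-nucleotide gated channel. Timing: compound incubation 1 h at room temperature, readout 45 min post-stimulation. Signal: fluorescence, membrane potential probe.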
NPY1 pot ag = potentiates or activates human NPY-Y1 receptor | AID 1304 | hit rate 0.37% among 220,000 | NPY-Y1 expressing cells, potentiator/agonist activation | P25929 | activation, % at 3.6 µM; in the data active means activation above about 33%, passing the limit was not always enough;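 further: cells stimulated with NPY at EC10 then isoproterenol at EC100; 0% = low agonist plus stimulus and 100% = saturating agonist plus stimulus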
PGE2 EP2 inh = inhibitors of human EP2 prostaglandin E2 receptor | hit rate 0.52% among 260,000 | C6 glioma cells expressing human EP2, cAMP TR-FRET; cells stimulated with saturating PGE2 | P43116 | inhibition, % at 25 µM;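 active means percent inhibition above 40 after rounding to a whole number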;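 further: rat C6 glioma host cells with rolipram phosphodiesterase inhibitor present; the protocol text gives 20 µM as final concentration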
NPY-Y1 pot conf = human NPY-Y1 potentiation or agonism, confirmation | shares compounds with NPY1 pot ag | cell-based NPY-Y1 potentiator/agonist assay | activation, % at 3.6 µM | hit rate 20% among 280; in the data active means activation above about 45%;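 further: cells challenged with NPY at its EC10 plus isoproterenol stimulus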
NPY-Y2 counter = NPY-Y2 potentiation or agonism as NPY-Y1 counter-screen. shares compounds with NPY1 pot ag. HEK293-CNG cells, membrane-potential fluorescence (FLIPR), 1536-well. activation, % at 3.6 µM. hit rate 20% among 280; in the data active means activation above about 33%
NPY-Y1 ag = activates human NPY-Y1, counter-screen for NPY-Y1 potentiators; shares compounds with NPY1 pot ag; HEK293 Y1-CNGC, membrane potential fluorescence, agonist mode; activation, % at 3.6 µM; hit rate 50% among 280; AID 1697;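 active means percent activation above the mean of DMSO-only control wells plus 3 SD of those wells, cut at about 18% in these data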;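 further: cells challenged with isoproterenol plus Ro 20-1724 with no NPY in test wells; Y1 agonism lowers isoproterenol-driven cAMP and reduces probe fluorescence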
NPY-Y2 ag = counter-screen for NPY-Y1 potentiators or agonists: agonists of NPY-Y2 | hit rate 67% among 280 | shares compounds with NPY1 pot ag | activation, % at 3.6 µM | AID 1698 | HEK293 Y2-CNGC, membrane potential fluorescence, agonist mode;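 active means activation above the solvent-only control wells' mean plus 3 SD, cut at about 11% in these data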;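 further: 0% = DMSO with isoproterenol and 100% = 40 nM NPY maximal response; agonism lowers cAMP so well fluorescence drops in active wells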
CNGC inh 2 = CNG channel inhibition, counter-screen for NPY-Y1 potentiators; HEK293-CNG parental, isoproterenol cAMP, membrane potential fluorescence; hit rate 42% among 280; inhibition, % at 3.6 µM; AID 1704; shares compounds with NPY1 pot ag;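 active means inhibition above the mean of stimulated solvent-only control wells plus 3 SD, cut at about 22% in these data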;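 further: 0% = isoproterenol-stimulated DMSO wells and 100% = unstimulated DMSO wells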
* = called active by the depositor; nt = no result shown.

SMILES	NPY Y2 blocker	EP2 modulator	NPY2 pot ag	NPY Y1 blocker	NPY1 pot ag	PGE2 EP2 inh	NPY-Y1 pot conf	NPY-Y2 counter	NPY-Y1 ag	NPY-Y2 ag	CNGC inh 2
O=C(CCn1ncc2ccccc21)N1CCC(c2[nH]ncc2-c2ccncc2)CC1	nt	1.0	nt	nt	nt	nt	nt	nt	nt	nt	nt
CCC(C)NC(=O)c1cc(-c2ccccc2)on1 (centres undefined)	nt	-82.1	nt	nt	nt	12.6	nt	nt	nt	nt	nt
CCCN(c1ccc(C(=O)OC)cc1)S(=O)(=O)c1ccccc1	nt	49.9	-8.2	11.0	-33.5	-0.1	nt	nt	nt	nt	nt
CC1CCN(c2ncnc3ccccc23)CC1	2.5	9.4	-6.1	-5.9	40.3*	9.5	-17.8	-5.2	-22.6	-10.0	-3.5
COc1cc(C2C3=C(CCCC3=O)NC3=C2C(=O)CCC3)ccc1OCc1ccccc1	nt	-21.2	nt	nt	nt	10.1	nt	nt	nt	nt	nt
O=C(Nc1ccccc1)C1CC=CCC1C(=O)OCC1CCCO1 (centres undefined)	-0.3	24.0	10.3	-1.5	54.6*	6.8	-3.2	-6.4	-1.3	-1.2	-0.6
CCOC(=O)C1(Cc2cccc(OC)c2)CCN(Cc2cccc(OC)c2OC)CC1	nt	6.5	-4.2	4.3	-21.3	4.8	nt	nt	nt	nt	nt
CC(C)Cn1nnc2c(=O)oc3ccccc3c21	-0.3	-43.1	13.7	1.1	59.7*	nt	38.4	24.1	24.7*	22.7*	22.2*
CCC(=O)Nc1nnc(SCC(=O)c2ccc3c(c2)Cc2ccccc2-3)s1	0.7	29.4	0.2	-3.3	-14.0	nt	nt	nt	nt	nt	nt
O=C(Nc1ccc(Cl)cc1Cl)NC1CCN(S(=O)(=O)c2ccc(F)cc2)CC1	nt	-18.0	5.5	nt	47.8*	7.9	42.0	30.5	18.1*	12.9*	14.2
CCn1c(=O)c(C(=O)Nc2ccc(Cl)cc2)c(O)c2ccccc21	nt	1.6	nt	nt	nt	9.3	nt	nt	nt	nt	nt
N#CCC(=O)Nc1nccs1	nt	-3.4	nt	nt	nt	8.5	nt	nt	nt	nt	nt
Cc1nc(-c2cccc(-c3noc(C)n3)c2)no1	1.8	-0.9	-8.6	1.1	38.4*	5.0	-5.1	-0.7	-3.1	-6.8	-7.9
CN(C)CCNC(=O)c1ccc(Sc2ccc(Br)cc2)c([N+](=O)[O-])c1	nt	-43.5	13.5	-5.3	39.2*	20.4	42.6	33.2*	25.9*	39.6*	29.9*
O=c1[nH]c(Cc2cccs2)nc2scc(-c3ccc(Cl)cc3)c12	nt	-6.7	26.3	nt	66.1*	15.0	29.8	23.4	35.7*	33.3*	44.0*
OCCC1CN(CC#Cc2ccccc2)CCN1C1CCCC1 (centres undefined)	nt	-21.6	-7.6	3.3	101.7*	9.3	-6.6	-1.9	-7.4	-4.3	-0.7
CC1=C(C)/C(=N\OS(=O)(=O)c2ccccc2)C=CC1=O	2.9	-79.6	12.3	-4.8	69.7*	89.0*	-0.8	12.8	0.9	12.8*	0.0
Cc1cc(C)c2[nH]c(=O)c(CN(Cc3ccc4c(c3)OCO4)Cc3nnnn3C3CCCC3)cc2c1	7.1	48.7	-4.0	10.4	-12.2	25.2	nt	nt	nt	nt	nt
CCC(c1nnnn1C(C)(C)C)N(Cc1ccc(F)cc1)Cc1cc2c(C)cc(C)cc2[nH]c1=O (centres undefined)	nt	27.5	nt	nt	nt	11.0	nt	nt	nt	nt	nt
O=C(Nc1ccc(C(O)(C(F)(F)F)C(F)(F)F)cc1)c1ccc(Cl)c([N+](=O)[O-])c1	-5.7	-64.9	25.7	-14.2	46.1*	30.9	50.4*	49.6*	41.4*	39.9*	51.4*
CCOc1ccc(C(O)CN2CCC3(CC2)CC(O)c2cc(F)ccc2O3)cc1 (centres undefined)	nt	-34.1	nt	nt	nt	6.6	nt	nt	nt	nt	nt

Screening data deposited in PubChem BioAssay by several laboratories.
